From ChEMBL document CHEMBL4130477, “Metabolites from the Plant Endophytic Fungus Aspergillus sp. CPCC 400735 and Their Anti-HIV Activities” (J Nat Prod, 2017) come the findings set out here.

A short description of data set [1]: Cytotoxicity against human SupT1 cells assessed as decrease in cell viability after 48 hrs by CCK-8 assay. The format is cell-based, SUP-T1.
The test system of data set [2] is Human immunodeficiency virus 1. Kind of data set: Antiviral activity against VSV-G pseudotyped HIV1 infected in human SupT1 cells after 48 hrs by luciferase reporter gene assay. The class given is functional, organism-based. The settings on record: Human immunodeficiency virus 1, SUP-T1, 48 h. A digest of the protocol: (§1)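 VSV-G pseudotyped HIV-1 (pNL-Luc-E plus pHIT/G) was made by […] (2 × 105), harvested at 48 h through a 0.45 μm filter, and quantified by p24 ELISA. […] Compounds were screened at 100 μM; IC50 was determined for those above 60% inhibition.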
(In general: In a reporter assay the amount or activity of a reporter protein is the signal.)

Data set [3] deals with Human immunodeficiency virus 1. Kind of data set: Antiviral activity against VSV-G pseudotyped HIV1 infected in human SupT1 cells at 100 uM after 48 hrs by luciferase reporter gene assay relative to control. The format is functional. To be noted: for inhibition at 100 µM: Human immunodeficiency virus 1, SUP-T1, 48 h. The gist of the method: as §1

Calls of active or inactive are those of the source. No cut-off for these calls is given here. Some results are limits rather than exact numbers.

Consider `COC(=O)[C@]1(Cc2ccc(O)cc2)OC(=O)C(OC)=C1c1ccc(O)cc1`, for which, in data set [1], the CC50 (usually the concentration that lowers cell viability or growth by half) at 48 h is over 100 µM. In addition, inhibition in data set [2] was half-maximal at 74.8 µM (IC50). In addition, in data set [3], the inhibition (commonly the percentage by which the read-out fell short of the control) at 100 µM is 68.7%.
For `O=C1O[C@H](Cc2ccc(O)cc2)C(c2ccc(O)cc2)=C1O`, in that order: over 100 µM, 54.2 µM and 62.2%.
For `COC(OC)C1CCC(C(C)(C)O)OC1CC/C(C)=C/CC/C(C)=C/C[C@]1(O)C(=O)c2c(O)cc(C)c3c(O)c(C)c(O)c(c23)C1=O` (stereo partly drawn), in data set [1], the CC50 at 48 h is over 100 µM. Also, the IC50 (usually the concentration that gives 50% inhibition) in data set [2] was found to be 2.4 µM. This compound came in with an inhibition at 100 µM in data set [3] of 99.8%.
For `Cc1c(O)c(O)c2c(c1C=O)[C@@H]1O[C@H](O2)c2c(C)c(O)c(O)c(O)c2C1=O`, in that order: over 100 µM, 6.6 µM and 99.9%.
With `COC(=O)c1cc(O)cc(OC)c1C(=O)c1c(O)cc(C)cc1O` [SULOCHRIN], the inhibition at 100 µM in data set [3] amounted to 53.8%.
As for `C/C(=C\CC/C(C)=C/C[C@]1(O)C(=O)c2c(O)cc(C)c3c(O)c(C)c(O)c(c23)C1=O)CC/C=C(\CO)CC[C@@H](O)C(C)(C)O`, in data set [1], the cytotoxic concentration (CC50) at 48 h was over 100 µM. Besides, the IC50 in data set [2] was found to be 22.1 µM. The inhibition at 100 µM in data set [3] is 98.6%.
For `COC(=O)c1cc(O)cc(OC)c1C(=O)c1c(O)c(Cl)c(C)c(Cl)c1O` [DIHYDROGEODIN], in that order: over 100 µM, 56.3 µM and 91.1%.
For `O=C1O/C(=C\c2ccc(O)c(O)c2)C(O)=C1c1ccc(O)cc1`, in that order: over 100 µM, 40 µM and 72.3%.
For `COc1cc(/C=C2\OC(=O)C(c3ccc(O)cc3)=C2O)cc(OC)c1O`, in that order: over 100 µM, 43.7 µM and 52.3%.
For the compound `CC(C)=CCC/C(=C/CC/C(C)=C/CC/C(C)=C/C[C@]1(O)C(=O)c2c(O)cc(C)c3c(O)c(C)c(O)c(c23)C1=O)CO`, the CC50 at 48 h in data set [1] is over 100 µM. This compound showed a half-maximal inhibitory concentration (IC50) in data set [2] of 4.5 µM. In addition, the inhibition at 100 µM in data set [3] was 100%.
`C/C(=C\CC/C(C)=C/C[C@]1(O)C(=O)c2c(O)cc(C)c3c(O)c(C)c(O)c(c23)C1=O)CC/C=C(/CC[C@@H](O)C(C)(C)O)C(=O)O`: the inhibition at 100 µM in data set [3] worked out at 48.1%.
Turning to `COC(=O)[C@@]1(Cc2ccc3c(c2)C[C@H](O)C(C)(C)O3)OC(=O)C(OC)=C1c1ccc(O)cc1`, the CC50 at 48 h in data set [1] was found to be 93 µM. The compound also displayed a 50% inhibitory concentration (IC50) in data set [2] of 48 µM. The same compound returned an inhibition at 100 µM in data set [3] of 84.8%.
For the compound `COc1cc(/C=C2\OC(=O)C(c3ccc(O)cc3)=C2O)cc(O)c1O`, the cytotoxic concentration (CC50) at 48 h in data set [1] was over 100 µM. In data set [2], this compound registered a half-inhibitory concentration (IC50) of 78.3 µM. This compound also had an inhibition at 100 µM in data set [3] of 69.8%.
For `COC(=O)c1cc(O)cc(OC)c1Oc1c(Cl)c(C)c(Cl)c(O)c1C(=O)O`, the inhibition result in data set [3] was “inactive”.
Same read-out and setting: the result for `COc1cc(/C=C2\OC(=O)C(c3ccc(O)cc3)=C2O)ccc1O` reads “inactive”.
As for `O=C1O/C(=C\c2ccc(O)cc2)C(O)=C1c1ccc(O)c(O)c1`, the CC50 at 48 h in data set [1] was over 100 µM. In data set [2], this compound showed an IC50 of 72.4 µM. The same compound yielded an inhibition at 100 µM in data set [3] of 74.8%.
For `C/C1=C\CC(=O)O[C@@]23C(=O)N[C@@H](Cc4ccccc4)[C@@H]2[C@H](C)[C@@]2(C)O[C@H]2[C@@H]3/C=C/C[C@H](C)C1=O`, in that order: 98.6 µM, 41.6 µM and 81.5%.
As for `C=C1[C@@H](C)[C@H]2[C@H](Cc3ccccc3)NC(=O)[C@]23OC(=O)/C=C/[C@H](C)[C@H](O)[C@@H](C)C/C=C/[C@H]3[C@@H]1O`, the CC50 at 48 h in data set [1] was 95.1 µM. This compound displayed an IC50 in data set [2] of 25.8 µM. Moreover, in data set [3], the inhibition at 100 µM was determined as 100%.
For the compound `Nc1ccn([C@@H]2CS[C@H](CO)O2)c(=O)n1` [LAMIVUDINE], half-maximal inhibition in data set [2] (IC50) required 0.1 µM.
With `COC(=O)[C@@]1(Cc2ccc(O)c(C[C@@H](O)C(C)(C)O)c2)OC(=O)C(OC)=C1c1ccc(O)cc1`, the cytotoxic concentration (CC50) at 48 h in data set [1] stood at 94.3 µM. In data set [2], this compound came in with a half-inhibitory concentration (IC50) of 82.3 µM. Also, the inhibition at 100 µM in data set [3] came to 64.3%.
Turning to `O=C1O/C(=C\c2ccc(O)cc2)C(O)=C1c1ccc(O)cc1`, the inhibition entry in data set [3] is “inactive”.
`O=C1Nc2ccc(Cl)cc2[C@@](C#CC2CC2)(C(F)(F)F)O1` [EFAVIRENZ] showed an IC50 in data set [2] of 0.0004 µM.
As to `C/C(=C\CC/C(C)=C/C[C@]1(O)C(=O)c2c(O)cc(C)c3c(O)c(C)c(O)c(c23)C1=O)CC/C=C(\CC[C@@H](O)C(C)(C)O)C(=O)O`, the CC50 at 48 h in data set [1] is 78.6 µM. In data set [2], this compound yielded an IC50 of 32.6 µM. The compound further registered an inhibition at 100 µM in data set [3] of 96.8%.
For `COC(=O)[C@@]1(Cc2ccc(O)c(C[C@H](O)C(C)(C)O)c2)OC(=O)C(OC)=C1c1ccc(O)cc1`, in that order: over 100 µM, 67.2 µM and 73.4%.
The matching figures for `Cc1c(O)c(O)c(O)c2c1COC2`: 91.4 µM, 49.3 µM and 90.8%.
For `COC(=O)[C@]1(Cc2ccc(O)cc2)OC(=O)C(O)=C1c1ccc(O)cc1`, in that order: over 100 µM, 84.5 µM and 60.8%.
`COC1=C(c2ccc(O)cc2)[C@@H](Cc2ccc(O)cc2)OC1=O`: the CC50 at 48 h in data set [1] turned out to be 96.5 µM. The compound also showed a 50% inhibitory concentration (IC50) in data set [2] of 68.7 µM. For the same compound, the inhibition at 100 µM in data set [3] came out at 72.8%.
Turning to `COC(=O)c1cc(O)cc(OC)c1Oc1cc(C)cc(O)c1C(=O)O` [ASTERRIC ACID], the inhibition at 100 µM in data set [3] amounted to 8.53%.
Consider `Cc1c(O)c(O)c(O)c(C=O)c1-c1cc2c(C=O)c(C)c(O)c(O)c2o1`, for which the half-maximal cytotoxic concentration (CC50) at 48 h in data set [1] was over 100 µM. Also, in data set [2], the IC50 stood at 20.2 µM. In data set [3], this compound came in with an inhibition at 100 µM of 94.7%.
The matching figures for `CC1=C(C)[C@H]2[C@H](Cc3ccccc3)NC(=O)[C@]23OC(=O)/C=C/[C@@](C)(O)C[C@@H](C)C/C=C/[C@H]3[C@@H]1O` [CYTOCHALASIN Z9]: over 100 µM, 14.4 µM and 98.7%.
Compound `C[C@H]1/C=C/OC(=O)O[C@@]23C(=O)N[C@@H](Cc4ccccc4)[C@@H]2[C@H](C)[C@@]2(C)OC2[C@@H]3/C=C/C[C@H](C)C1=O` (stereo partly drawn) returned an inhibition at 100 µM in data set [3] of 54.3%.
Consider `CC1=C(C)[C@H]2[C@H](Cc3ccccc3)NC(=O)[C@]23OC(=O)C/C=C(/C)C(=O)[C@@H](C)C/C=C/[C@H]3[C@@H]1O`, for which the CC50 at 48 h in data set [1] was 70.8 µM. For the same compound, the 50% inhibitory concentration (IC50) in data set [2] was 28.9 µM. The same compound returned an inhibition at 100 µM in data set [3] of 79.5%.
`COc1cc(O)cc(C(=O)O)c1Oc1cc(C)cc(O)c1C(=O)O` displayed an inhibition at 100 µM in data set [3] of 25.5%.
Take `CC1=C(C)[C@H]2[C@H](Cc3ccccc3)NC(=O)[C@]23OC(=O)/C=C/[C@H](C)[C@H](O)[C@@H](C)C/C=C/[C@H]3[C@@H]1O`: the CC50 at 48 h in data set [1] is over 100 µM. In addition, the IC50 in data set [2] amounted to 9.2 µM. Testing at 100 µM in data set [3] gave an inhibition of 100%.
`CC1=C(C)[C@H]2[C@H](Cc3ccccc3)NC(=O)[C@@]2(O)[C@@H](/C=C/C[C@H](C)C(=O)[C@H](C)O)[C@@H]1O` [CYTOCHALASIN Z13]: the inhibition at 100 µM in data set [3] stood at 44.9%.
